Marks after values point to notes of the source that are not given here.
Test system: not listed separately
Assay: Microsomal stability, mouse microsomes
Assay type: in vitro ADME
Conditions: % remaining at 1 h

Row | SMILES | Microsome Stability [% remaining]
1 | CNC[C@H](C)N1C[C@@H](C)[C@H](CN(C)S(=O)(=O)c2ccc(F)cc2)OCCCC[C@H](C)Oc2ccc(NC(=O)Nc3c(C)noc3C)cc2C1=O [Compound 6] | 51
2 | Cc1noc(C)c1NC(=O)Nc1ccc2c(c1)C(=O)N([C@@H](C)CNCC(F)(F)F)C[C@@H](C)[C@H](CN(C)S(=O)(=O)c1ccc(F)cc1)OCCCC[C@H](C)O2 [Compound 12] | <5
3 | C[C@@H]1CN([C@@H](C)CN(C)C)C(=O)c2cc(NC(=O)NC3COC3)ccc2O[C@@H](C)CCCCO[C@H]1CN(C)S(=O)(=O)c1ccc(F)cc1 [Compound 4] | 8
4 | CCN(CC)C[C@H](C)N1C[C@@H](C)[C@H](CN(C)S(=O)(=O)c2ccc(F)cc2)OCCCC[C@H](C)Oc2ccc(NC(=O)Nc3c(C)noc3C)cc2C1=O [Compound 9] | 5
5 | C[C@@H]1CN([C@@H](C)CN(C)C)C(=O)c2cc(NC(=O)Nc3ccc(F)cc3)ccc2O[C@@H](C)CCCCO[C@H]1CN(C)S(=O)(=O)c1ccc(F)cc1 [Compound 3] | <5
6 | Cc1noc(C)c1NC(=O)Nc1ccc2c(c1)C(=O)N([C@@H](C)C[N+](C)(C)[O-])C[C@@H](C)[C@H](CN(C)S(=O)(=O)c1ccc(F)cc1)OCCCC[C@H](C)O2 [Compound 10] | 35
7 | Cc1noc(C)c1NC(=O)Nc1ccc2c(c1)C(=O)N([C@@H](C)CN(C)C)C[C@@H](C)[C@H](CN(C)S(=O)(=O)c1ccc(F)cc1)OCCCC[C@H](C)O2 [Compound 5] | 8
8 | Cc1noc(C)c1NC(=O)Nc1ccc2c(c1)C(=O)N([C@@H](C)CNCC(C)(C)C)C[C@@H](C)[C@H](CN(C)S(=O)(=O)c1ccc(F)cc1)OCCCC[C@H](C)O2 [Compound 11] | 5

Next, values leading:

Row | Microsome Stability [% remaining] | SMILES
9 | <5 | CCN(CC)C[C@H](C)N1C[C@@H](C)[C@H](CN(C)S(=O)(=O)c2ccc(F)cc2)OCCCC[C@H](C)Oc2ncccc2C1=O [Compound 23]
10 | <5 | C[C@@H]1CN([C@@H](C)CN(C)C)C(=O)c2cccnc2O[C@@H](C)CCCCO[C@H]1CN(C)S(=O)(=O)c1ccc(F)cc1 [Compound 22]
11 | <5 | Cc1noc(C)c1NC(=O)Nc1ccc2c(c1)C(=O)N([C@@H](C)CN1CCOCC1)C[C@@H](C)[C@H](CN(C)S(=O)(=O)c1ccc(F)cc1)OCCCC[C@H](C)O2 [Compound 13]
12 | 65 | CNC[C@H](C)N1C[C@@H](C)[C@H](CN(C)S(=O)(=O)c2ccc(F)cc2)OCCCCOc2ccc(NC(=O)Nc3c(C)noc3C)cc2C1=O [Compound 35]
13 | 15 | Cc1noc(C)c1NC(=O)Nc1ccc2c(c1)C(=O)N([C@@H](C)CN(C)C)C[C@@H](C)[C@H](CN(C)S(=O)(=O)c1ccc(F)cc1)OCCCCO2 [Compound 36]

Test system: not listed separately
Assay: Metabolite identification study in mouse liver microsomes
Assay type: in vitro ADME
Conditions: via N-demethylation at R1, hydroxylation, and combined events

Row | metabolism in mouse liver microsomes | SMILES
14 | extensively metabolized | CNC[C@H](C)N1C[C@@H](C)[C@H](CN(C)S(=O)(=O)c2ccc(F)cc2)OCCCC[C@H](C)Oc2ccc(NC(=O)Nc3c(C)noc3C)cc2C1=O [Compound 6]
15 | extensively metabolized | Cc1noc(C)c1NC(=O)Nc1ccc2c(c1)C(=O)N([C@@H](C)CN(C)C)C[C@@H](C)[C@H](CN(C)S(=O)(=O)c1ccc(F)cc1)OCCCC[C@H](C)O2 [Compound 5]

Target: hERG (Homo sapiens, UniProt Q12809)
Sequence (Q12809 whole entry): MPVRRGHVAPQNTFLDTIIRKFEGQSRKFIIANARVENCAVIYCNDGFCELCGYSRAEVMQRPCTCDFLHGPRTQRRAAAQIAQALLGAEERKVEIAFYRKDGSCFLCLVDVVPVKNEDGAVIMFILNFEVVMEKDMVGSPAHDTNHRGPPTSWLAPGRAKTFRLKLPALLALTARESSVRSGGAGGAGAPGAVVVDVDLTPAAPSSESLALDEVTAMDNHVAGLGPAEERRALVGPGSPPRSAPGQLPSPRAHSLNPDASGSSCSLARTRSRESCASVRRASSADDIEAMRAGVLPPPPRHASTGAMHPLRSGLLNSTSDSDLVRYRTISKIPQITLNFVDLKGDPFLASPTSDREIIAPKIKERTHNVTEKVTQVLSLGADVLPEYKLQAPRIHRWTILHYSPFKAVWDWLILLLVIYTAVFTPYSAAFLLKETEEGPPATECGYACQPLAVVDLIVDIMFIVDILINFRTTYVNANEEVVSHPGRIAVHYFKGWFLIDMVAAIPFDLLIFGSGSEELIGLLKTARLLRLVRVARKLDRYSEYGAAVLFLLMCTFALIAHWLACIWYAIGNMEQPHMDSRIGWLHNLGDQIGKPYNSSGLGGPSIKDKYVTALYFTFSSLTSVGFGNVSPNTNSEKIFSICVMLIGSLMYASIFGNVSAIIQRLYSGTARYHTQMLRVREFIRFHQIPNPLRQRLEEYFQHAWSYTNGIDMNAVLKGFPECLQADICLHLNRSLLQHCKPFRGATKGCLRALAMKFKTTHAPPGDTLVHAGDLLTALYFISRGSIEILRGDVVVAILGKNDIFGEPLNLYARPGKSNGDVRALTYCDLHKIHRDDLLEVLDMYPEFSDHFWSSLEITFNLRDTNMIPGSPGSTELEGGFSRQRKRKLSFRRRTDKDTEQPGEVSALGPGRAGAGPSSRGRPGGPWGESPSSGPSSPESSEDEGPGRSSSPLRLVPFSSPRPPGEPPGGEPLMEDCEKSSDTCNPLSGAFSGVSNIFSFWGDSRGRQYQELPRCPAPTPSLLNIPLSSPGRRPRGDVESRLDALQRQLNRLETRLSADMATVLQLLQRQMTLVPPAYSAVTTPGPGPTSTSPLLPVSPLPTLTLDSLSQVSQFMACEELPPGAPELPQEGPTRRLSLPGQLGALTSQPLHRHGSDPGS
Assay: hERG binding assay, [3H]astemizole displacement
Conditions: 10 μM, assay run by Ricera under identical conditions
Outline: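 Single-point radioligand displacement at 10 μM of test compound. The result is expressed as percent displacement relative to control. The run was made at a second contract laboratory under conditions identical to the first laboratory's assay.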

Row | SMILES | hERG, % displacement control
16 | C[C@@H]1CN([C@@H](C)CN(C)C)C(=O)c2cc(NC(=O)Nc3ccccc3)ccc2O[C@@H](C)CCCCO[C@H]1CN(C)S(=O)(=O)c1ccc(F)cc1 [Compound 2] | 95^b %

Test system: P. falciparum Dd2
Assay: P. falciparum asexual blood-stage growth inhibition
Assay type: cell-based
Conditions: relative to compound 2

Row | SMILES | fold less potent than 2 (Dd2 GI50)
17 | C[C@@H]1CN([C@@H](C)CN(C)C)C(=O)c2cc(NC(=O)NC3COC3)ccc2O[C@@H](C)CCCCO[C@H]1CN(C)S(=O)(=O)c1ccc(F)cc1 [Compound 4] | approximately 60 fold

— publication PMC4207553 (Journal of Medicinal Chemistry, 2014)
